Reference: ChEMBL document CHEMBL1142894, “Preparation of 5-aryl-3-alkylthio-l,2,4-triazoles and corresponding sulfones with antiinflammatory-analgesic activity” (Bioorg Med Chem, 2007)
Calls of active or inactive are those of the source. The calls are words filed in the database; no cut-off is given here.

Legend:
Mus musculus [1] = assay: Antiinflammatory activity against carrageenan-induced paw edema in Swiss albino mouse assessed as swelling thickness at 50 mg/kg, po after 270 mins; type: functional
Procedure, shortened: (§1)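 Oral dosing in 0.5% CMC; vehicle to controls. Then carrageenan (0.5 mg/25 ll, freshly suspended in 154 mM saline) injected into the right hind paw subplantar tissue; saline into the left paw. Right-left footpad thickness difference measured by dial gauge calliper every 90 min over 6 h. Inhibition % is relative to vehicle control. n = 6; mean ± SEM.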

Mus musculus [2] = assay: Antiinflammatory activity against carrageenan-induced paw edema in Swiss albino mouse assessed as swelling thickness at 25 mg/kg, po after 270 mins; type: functional; procedure, shortened: as §1
Mus musculus [3] = assay: Analgesic activity against p-benzoquinone-induced abdominal constriction in Swiss albino mouse assessed as number of writhings at 25 mg/kg, po; type: functional, Abdomen
Procedure, shortened: (§2)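 Test samples given orally in 0.5% CMC; vehicle to controls. 60 min later, 2.5% (v/v) p-benzoquinone in distilled water, 0.1 ml/10 g, given i.p. Mice housed singly; writhes counted for 15 min starting 5 min after injection. Activity is % change from vehicle controls. n = 6; mean ± SEM.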

Mus musculus [4] = assay: Antiinflammatory activity against carrageenan-induced paw edema in Swiss albino mouse assessed as swelling thickness at 100 mg/kg, po after 90 mins; type: functional; procedure, shortened: as §1
Mus musculus [5] = assay: Antiinflammatory activity against carrageenan-induced paw edema in Swiss albino mouse assessed as swelling thickness at 200 mg/kg, po after 180 mins; type: functional; procedure, shortened: as §1
Mus musculus [6] = assay: Inhibition of p-benzoquinone-induced writhing in Swiss albino mouse at 50 mg/kg, po relative to control; type: functional
Procedure, shortened: (§3)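 Mice, n = 6 per group, dosed orally with a suspension in 0.5% sodium CMC. 60 min later, 0.1 ml/10 g of 2.5% […] p-benzoquinone in distilled water given ip. Abdominal writhes counted per animal for 15 min, starting 5 min after injection. Expressed as % change in mean writhing count versus vehicle controls.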

Mus musculus [7] = assay: Antiinflammatory activity against carrageenan-induced paw edema in Swiss albino mouse assessed as swelling thickness at 25 mg/kg, po after 90 mins; type: functional; procedure, shortened: as §1
Mus musculus [8] = assay: Acute toxicity in Swiss albino mouse assessed as lethal effect at 100 mg/kg/day, po after 72 hrs; type: organism-based; set-up: route oral; conditions: in vivo
Procedure, shortened: (§4)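 Oral single dose suspended in 0.5% carboxymethylcellulose, given after a 24 h fast; food and water returned 1 h after dosing. Vehicle-only controls. Mice observed at 1 h, then once daily for 72 h, for toxic signs and mortality.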

Mus musculus [9] = assay: Inhibition of carrageenan-induced paw edema in Swiss albino mouse at 50 mg/kg, po after 360 mins relative to control; type: functional; conditions: 6 h
Procedure, shortened: (§5)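 Mice, n = 6 per group. Test agent given orally as a suspension in 0.5% sodium CMC in distilled water; controls received vehicle only. Afterwards, 0.5 mg/25 ll carrageenan in saline (154 mM NaCl) injected subplantar into the right hind paw, saline into the left. Right-minus-left footpad thickness measured by dial gauge caliper every 90 min for 6 h. Inhibition is relative to vehicle-control group means.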

Mus musculus [10] = assay: Inhibition of carrageenan-induced paw edema in Swiss albino mouse at 100 mg/kg, po after 270 mins relative to control; type: functional; conditions: 4.5 h; procedure, shortened: as §1
Mus musculus [11] = assay: Antiinflammatory activity against carrageenan-induced paw edema in Swiss albino mouse assessed as swelling thickness at 25 mg/kg, po after 180 mins; type: functional; procedure, shortened: as §1
Mus musculus [12] = assay: Analgesic activity against p-benzoquinone-induced abdominal constriction in Swiss albino mouse assessed as number of writhings at 200 mg/kg, po; type: functional, Abdomen; procedure, shortened: as §2
Mus musculus [13] = assay: Acute toxicity in Swiss albino mouse assessed as lethal effect at 200 mg/kg/day, po after 72 hrs; type: organism-based; set-up: route oral; conditions: in vivo; procedure, shortened: as §4
Mus musculus [14] = assay: Antiinflammatory activity against carrageenan-induced paw edema in Swiss albino mouse assessed as swelling thickness at 50 mg/kg, po after 180 mins; type: functional; procedure, shortened: as §1
Mus musculus [15] = assay: Antiinflammatory activity against carrageenan-induced paw edema in Swiss albino mouse assessed as swelling thickness at 200 mg/kg, po after 270 mins; type: functional; procedure, shortened: as §1
Mus musculus [16] = assay: Inhibition of p-benzoquinone-induced writhing in Swiss albino mouse at 25 mg/kg, po relative to control; type: functional; procedure, shortened: as §3
Mus musculus [17] = assay: Analgesic activity against p-benzoquinone-induced abdominal constriction in Swiss albino mouse assessed as number of writhings at 50 mg/kg, po; type: functional, Abdomen; procedure, shortened: as §2
Mus musculus [18] = assay: Gastric-ulcerogenic effect in Swiss albino mouse assessed as lesions at 50 mg/kg, po; type: functional, organism-based; set-up: dose 50 mg/kg
Procedure, shortened: (§6)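 Mice killed under deep ether anesthesia 3 h after the writhing test; the oral dose in 0.5% CMC was the one used in that test. Stomachs removed, opened along the great curvature and examined under a dissecting microscope for lesions or bleeding. Reported as ratio of ulceration; n = 6.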

Mus musculus [19] = assay: Antiinflammatory activity against carrageenan-induced paw edema in Swiss albino mouse assessed as swelling thickness at 50 mg/kg, po after 360 mins; type: functional; procedure, shortened: as §1
Mus musculus [20] = assay: Inhibition of carrageenan-induced paw edema in Swiss albino mouse at 100 mg/kg, po after 180 mins relative to control; type: functional; conditions: 3 h; procedure, shortened: as §1
Mus musculus [21] = assay: Antiinflammatory activity against carrageenan-induced paw edema in Swiss albino mouse assessed as swelling thickness at 100 mg/kg, po after 180 mins; type: functional; procedure, shortened: as §1
Mus musculus [22] = assay: Antiinflammatory activity against carrageenan-induced paw edema in Swiss albino mouse assessed as swelling thickness at 100 mg/kg, po after 360 mins; type: functional; procedure, shortened: as §1
Mus musculus [23] = assay: Inhibition of p-benzoquinone-induced writhing in Swiss albino mouse at 100 mg/kg, po relative to control; type: functional; procedure, shortened: as §3
Mus musculus [24] = assay: Inhibition of carrageenan-induced paw edema in Swiss albino mouse at 100 mg/kg, po after 90 mins relative to control; type: functional; conditions: 1.5 h; procedure, shortened: as §1
Mus musculus [25] = assay: Analgesic activity against p-benzoquinone-induced abdominal constriction in Swiss albino mouse assessed as number of writhings at 100 mg/kg, po; type: functional, Abdomen; procedure, shortened: as §2
Mus musculus [26] = assay: Gastric-ulcerogenic effect in Swiss albino mouse assessed as lesions at 100 mg/kg, po; type: functional, organism-based; set-up: dose 100 mg/kg; procedure, shortened: as §6
Mus musculus [27] = assay: Acute toxicity in Swiss albino mouse assessed as lethal effect at 50 mg/kg/day, po after 72 hrs; type: organism-based; set-up: route oral; conditions: in vivo; procedure, shortened: as §4
Mus musculus [28] = assay: Inhibition of carrageenan-induced paw edema in Swiss albino mouse at 50 mg/kg, po after 180 mins relative to control; type: functional; conditions: 3 h; procedure, shortened: as §1
Mus musculus [29] = assay: Inhibition of carrageenan-induced paw edema in Swiss albino mouse at 50 mg/kg, po after 90 mins relative to control; type: functional; conditions: 1.5 h; procedure, shortened: as §5
Mus musculus [30] = assay: Inhibition of carrageenan-induced paw edema in Swiss albino mouse at 50 mg/kg, po after 270 mins relative to control; type: functional; conditions: 4.5 h; procedure, shortened: as §5
Mus musculus [31] = assay: Antiinflammatory activity against carrageenan-induced paw edema in Swiss albino mouse assessed as swelling thickness at 50 mg/kg, po after 90 mins; type: functional; procedure, shortened: as §1
Mus musculus [32] = assay: Antiinflammatory activity against carrageenan-induced paw edema in Swiss albino mouse assessed as swelling thickness at 200 mg/kg, po after 90 mins; type: functional; procedure, shortened: as §1
Mus musculus [33] = assay: Antiinflammatory activity against carrageenan-induced paw edema in Swiss albino mouse assessed as swelling thickness at 200 mg/kg, po after 360 mins; type: functional; procedure, shortened: as §1
Mus musculus [34] = assay: Antiinflammatory activity against carrageenan-induced paw edema in Swiss albino mouse assessed as swelling thickness at 25 mg/kg, po after 360 mins; type: functional; procedure, shortened: as §1
Mus musculus [35] = assay: Antiinflammatory activity against carrageenan-induced paw edema in Swiss albino mouse assessed as swelling thickness at 100 mg/kg, po after 270 mins; type: functional; procedure, shortened: as §1
Mus musculus [36] = assay: Inhibition of carrageenan-induced paw edema in Swiss albino mouse at 100 mg/kg, po after 360 mins relative to control; type: functional; conditions: 6 h; procedure, shortened: as §1
Mus musculus [37] = assay: Gastric-ulcerogenic effect in Swiss albino mouse assessed as lesions at 25 mg/kg, po; type: functional, organism-based; set-up: dose 25 mg/kg; procedure, shortened: as §6
Mus musculus [38] = assay: Inhibition of p-benzoquinone-induced writhing in Swiss albino mouse at 200 mg/kg, po relative to control; type: functional; procedure, shortened: as §3
Mus musculus [39] = assay: Acute toxicity in Swiss albino mouse assessed as lethal effect at 25 mg/kg/day, po after 72 hrs; type: organism-based; set-up: route oral; conditions: in vivo; procedure, shortened: as §4

CS(=O)(=O)c1nc(-c2ccc(Cl)cc2)n[nH]1
Activity (Mus musculus [1]): 47.9 10^-2mm
Activity (Mus musculus [2]): 69.5 10^-2mm
Activity (Mus musculus [3]): 42.8
Activity (Mus musculus [4]): 37.5 10^-2mm
Activity (Mus musculus [5]): 65.8 10^-2mm
inhibition in vivo at 50 mg/kg (Mus musculus [6]): 42.8%
Activity (Mus musculus [7]): 55.2 10^-2mm
Activity (Mus musculus [8]): Non-toxic
inhibition in vivo at 50 mg/kg (Mus musculus [9]): 30.3%
inhibition in vivo at 100 mg/kg (Mus musculus [10]): 21.4%
Activity (Mus musculus [11]): 62.8 10^-2mm
Activity (Mus musculus [12]): 46.8
Activity (Mus musculus [13]): Non-toxic
Activity (Mus musculus [14]): 46.2 10^-2mm
Activity (Mus musculus [15]): 69.4 10^-2mm
inhibition in vivo at 25 mg/kg (Mus musculus [16]): 16.7%
Activity (Mus musculus [17]): 29.4
Activity (Mus musculus [18]): Active
Activity (Mus musculus [19]): 50.2 10^-2mm
inhibition in vivo at 100 mg/kg (Mus musculus [20]): 16.9%
Activity (Mus musculus [21]): 42.8 10^-2mm
Activity (Mus musculus [22]): 51.2 10^-2mm
inhibition in vivo at 100 mg/kg (Mus musculus [23]): 34.5%
inhibition in vivo at 100 mg/kg (Mus musculus [24]): 16.3%
Activity (Mus musculus [25]): 31
Activity (Mus musculus [26]): Active
Activity (Mus musculus [27]): Non-toxic
inhibition in vivo at 50 mg/kg (Mus musculus [28]): 22.2%
inhibition in vivo at 50 mg/kg (Mus musculus [29]): 18%
inhibition in vivo at 50 mg/kg (Mus musculus [30]): 26.1%
Activity (Mus musculus [31]): 43.6 10^-2mm
Activity (Mus musculus [32]): 59.4 10^-2mm
Activity (Mus musculus [33]): 76.1 10^-2mm
Activity (Mus musculus [34]): 75.4 10^-2mm
Activity (Mus musculus [35]): 46.2 10^-2mm
inhibition in vivo at 100 mg/kg (Mus musculus [36]): 25.6%
Activity (Mus musculus [37]): Active
inhibition in vivo at 200 mg/kg (Mus musculus [38]): 8.9%
Activity (Mus musculus [39]): Non-toxic

CCS(=O)(=O)c1nc(-c2ccc(Br)cc2)n[nH]1
Activity (Mus musculus [1]): 49.1 10^-2mm
Activity (Mus musculus [2]): 67.8 10^-2mm
Activity (Mus musculus [3]): 40.9
Activity (Mus musculus [4]): 32.1 10^-2mm
Activity (Mus musculus [5]): 61.5 10^-2mm
inhibition in vivo at 50 mg/kg (Mus musculus [6]): 30.2%
Activity (Mus musculus [7]): 54.6 10^-2mm
Activity (Mus musculus [8]): Non-toxic
inhibition in vivo at 50 mg/kg (Mus musculus [9]): 30%
inhibition in vivo at 100 mg/kg (Mus musculus [10]): 22.3%
Activity (Mus musculus [11]): 62.8 10^-2mm
Activity (Mus musculus [12]): 50.6
Activity (Mus musculus [13]): Non-toxic
Activity (Mus musculus [14]): 43.5 10^-2mm
Activity (Mus musculus [15]): 68.5 10^-2mm
inhibition in vivo at 25 mg/kg (Mus musculus [16]): 20.4%
Activity (Mus musculus [17]): 35.9
Activity (Mus musculus [18]): Active
Activity (Mus musculus [19]): 50.4 10^-2mm
inhibition in vivo at 100 mg/kg (Mus musculus [20]): 25.6%
Activity (Mus musculus [21]): 38.3 10^-2mm
Activity (Mus musculus [22]): 49.9 10^-2mm
inhibition in vivo at 100 mg/kg (Mus musculus [23]): 25.6%
inhibition in vivo at 100 mg/kg (Mus musculus [24]): 28.3%
Activity (Mus musculus [25]): 35.2
Activity (Mus musculus [26]): Active
Activity (Mus musculus [27]): Non-toxic
inhibition in vivo at 50 mg/kg (Mus musculus [28]): 26.8%
inhibition in vivo at 50 mg/kg (Mus musculus [29]): 35.2%
inhibition in vivo at 50 mg/kg (Mus musculus [30]): 24.2%
Activity (Mus musculus [31]): 40.4 10^-2mm
Activity (Mus musculus [32]): 57.4 10^-2mm
Activity (Mus musculus [33]): 76.2 10^-2mm
Activity (Mus musculus [34]): 75.1 10^-2mm
Activity (Mus musculus [35]): 45.7 10^-2mm
inhibition in vivo at 100 mg/kg (Mus musculus [36]): 27.5%
Activity (Mus musculus [37]): Active
inhibition in vivo at 200 mg/kg (Mus musculus [38]): 1.6%
Activity (Mus musculus [39]): Non-toxic
